Compounds with a hit are over-represented: about 3.7% of the library has one in this group of screens.
KCNK3 inh: human KCNK3 channel inhibitors, primary screen, CHO cells, FluxOR thallium flux, B-score; FluxOR fluorescence; active compounds read low; B-score at 10 µM; 340,000 tested, 0.84% active;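 active = B-score under library mean minus 4 SD, starting fluorescence ratio at most library mean plus 5 SD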;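 also: more negative B-score means stronger inhibition of thallium flux through KCNK3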
Target sequence (O14649 whole entry, looked up): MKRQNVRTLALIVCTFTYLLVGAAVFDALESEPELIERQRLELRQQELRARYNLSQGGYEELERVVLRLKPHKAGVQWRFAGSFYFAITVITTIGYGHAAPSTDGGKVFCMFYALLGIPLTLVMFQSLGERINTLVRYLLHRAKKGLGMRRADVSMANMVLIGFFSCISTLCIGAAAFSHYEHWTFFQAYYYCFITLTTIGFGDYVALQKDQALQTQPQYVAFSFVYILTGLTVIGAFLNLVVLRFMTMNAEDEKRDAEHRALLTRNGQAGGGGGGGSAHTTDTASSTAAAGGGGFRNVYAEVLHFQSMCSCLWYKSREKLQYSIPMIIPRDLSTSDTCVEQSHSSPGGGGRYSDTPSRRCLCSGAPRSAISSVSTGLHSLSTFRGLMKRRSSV
KCNK9 inh-1: KCNK9 potassium channel inhibitors, primary screen, HEK293 cells, thallium flux; Potassium channel subfamily K member 9 (Homo sapiens), Q9NPC2; FluxOR thallium flux fluorescence; active compounds read low; B-score at 10 µM; 310,000 tested, 1.2% active;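 active = ratio B-score over 3 SD below the library mean, with starting fluorescence within 5 SD of its mean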;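 also: negative B-score means less thallium flux so channel inhibition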
Kir21 block: inhibitors of mouse Kir2.1 inward-rectifier potassium channel; Inward rectifier potassium channel 2 (Mus musculus), P35561; HEK293-Kir2.1, FluxOR thallium flux fluorescence; active compounds read low; B-score at 10 µM; 310,000 tested, 0.85% active; AID 1672, 2009;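 active = fluorescence ratio B-score at or below minus 3 SD of library scores, with starting-brightness B-score within 2 SD, cut at about -4.2 in these data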;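 also: channel flux triggered by added potassium and thallium sulfate stimulus; B-score of peak minus minimum fluorescence over baseline after thallium stimulus; more negative B-score means stronger Kir2.1 block with less thallium influx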
hERG rescue: hERG rescue from dofetilide block, primary screen, cell-based, CHO-hERG, FluxOR thallium flux, dofetilide IC70; Voltage-gated inwardly rectifying potassium channel KCNH2 (Homo sapiens), Q12809; dofetilide IC70 present; activation (rescue from dofetilide block), less the hit threshold, % at 10 µM; 310,000 tested, 0.51% active; AID 1511, 2009;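 active = activation above the mean of controls blocked by dofetilide plus 5 SD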;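 also: thallium influx through hERG after potassium depolarization seen as dye fluorescence rise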
KCNQ1 block: inhibitors of human KCNQ1 channel, primary screen, cell-based, thallium flux, high-throughput; CHO-K1 KCNQ1, FluxOR thallium flux fluorescence; active compounds read high; B-score at 10 µM; Potassium voltage-gated channel subfamily KQT member 1 (Homo sapiens), P51787; 310,000 tested, 1.3% active;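 active = compounds whose thallium flux B-score, printed positive for inhibition, exceeds three library SD while starting fluorescence stays within three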;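 also: channel opened by potassium depolarization with thallium stimulus after 20 min compound exposure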
KCNQ1 pot: potentiators or activators of KCNQ1 channel, primary screen, cell-based, thallium flux, high-throughput; Potassium voltage-gated channel subfamily KQT member 1 (Homo sapiens), P51787; CHO-K1 KCNQ1, thallium flux FluxOR fluorescence; active compounds read high; B-score at 10 µM; 310,000 tested, 0.35% active; AID 2648, 2010;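 active = fluorescence ratio B-score, a plate-corrected score, at least three library SD, with initial intensity B-score within 5 SD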
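System: Stable KCNQ1 CHO-K1 line | Incubation: 90 min dye loading and 20 min compound exposure, both at room temperature | Measure: Ratio B score | Medium: Assay buffer for compound exposure, DMSO matched across wells | Compound dosing: Single-concentration screen | Probe or stimulus: K+/Tl+ depolarizing stimulus | Measured by: Kinetic FluxOR fluorescence, 10 s baseline plus 110 s post-stimulus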
hERG inh: hERG channel inhibition, counter-screen for Kir2.1 inhibitor project, cell-based, thallium flux; shares compounds with Kir21 block; hERG-expressing cells; inhibition, % at 10 µM; 320 tested, 20% active; AID 2236, 2010;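 also: host cells are CHO cells stably expressing hERG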
KCNK9 inh-2: KCNK9 channel inhibition, selectivity assay for Kir2.1 inhibitor project, cell-based; shares compounds with Kir21 block; 320 tested, 5% active; inhibition, % at 10 µM; KCNK9-expressing cells, ion flux inhibition
Kir2-1 patch inh: mouse Kir2.1 channel blockers, Kir2.1 inhibitor project, cell-based, secondary, automated electrophysiology; shares compounds with Kir21 block; inhibition, % at 25 µM; AID 463252, 2010; Kir2.1 cells, automated patch-clamp current inhibition; 320 tested, 71% active
Numbers without * were called inactive; i = inactive; nt = no result given. Unless noted, no rule for the calls is given here.

SMILES | KCNK3 inh | KCNK9 inh-1 | Kir21 block | hERG rescue | KCNQ1 block | KCNQ1 pot | hERG inh | KCNK9 inh-2 | Kir2-1 patch inh
COC(=O)c1cc(=O)n(Cc2ccc3c(c2)OCO3)c(=Nc2ccccc2)s1 | i | i | 0.75 | -15 | i | i | nt | nt | nt
NS(=O)(=O)c1ccc(NC(=O)c2cccc3cc4ccccc4nc23)cc1 | i | nt | nt | nt | nt | nt | nt | nt | nt
Cc1ccc(C)c(NC(=O)c2nc(-c3ccccc3)n(-c3ccccc3)n2)c1 | i | i | 0.24 | -11 | i | i | nt | nt | nt
O=S(=O)(c1ccccc1)N1CCCc2ccccc21 | nt | i | -6.5* | -1 | i | i | i | i | 22%*
c1ccc(Cn2c(SCc3nc4ccccc4s3)nnc2-c2ccco2)cc1 | i | i | -7* | -21 | i | i | i | i | 13%*
O=C(C[C@H]1C[C@H](C(=O)N2CCOCC2)[C@@]2(CCC3CCCC3)c3[nH]c4ccc(Cl)cc4c3CCN2C1=O)NCCCn1ccnc1 | i | nt | nt | nt | nt | nt | nt | nt | nt
Cc1cc(=O)oc2c(C)c(OCC(=O)N3CCN(c4cccc(Cl)c4)CC3)ccc12 | i | i | -0.01 | -12 | i | i | nt | nt | nt
C=CC[C@@H](CC(=O)N(CCO)Cc1ccccc1)C(=O)NCCOC(=O)[C@H](CC=C)CC(=O)OC(C)(C)C | i | nt | nt | nt | nt | nt | nt | nt | nt
COc1ccc(CCNC(=O)C(C)SCc2ccccc2)cc1 (configuration not stated) | i | i | -7.5* | -10 | i | i | i | i | 56%*
CC(C)(c1ccccc1)c1ccc(OCCCNCCO)cc1 | i | i | -8.6* | -11 | i | i | i | i | 59%*
CC1(C)Cc2c(ccc3ccccc23)C(=O)N1 | i | i | 0.88 | -15 | i | i | nt | nt | nt
CCCCSCCCNC(=O)c1ccc(CS(=O)(=O)c2ccccc2OC)o1 | i | i | 0.06 | -12 | i | i | nt | nt | nt
Cc1ccccc1CSc1nnc(-c2cccs2)n1Cc1ccco1 | i | i | -1.3 | -20 | i | i | nt | nt | nt
Fc1ccc(N2CCN(Cc3c[nH]c4ccccc34)CC2)cc1 | nt | i | -7.9* | -11 | i | i | 56%* | i | 40%*
c1ccc(-c2ccccc2OCCOCCN2CCc3ccccc3C2)cc1 | i | i | -8.3* | -16 | i | i | 66%* | i | 39%*
CCNS(=O)(=O)c1ccc(CCC(=O)NCc2ccncc2)cc1 | i | i | 2.5 | -10 | i | i | nt | nt | nt
CN(C)Cc1c(O)ccc2oc(Cc3ccccc3)cc12 | i | i | -5.9* | -8 | i | i | i | i | 62%*
CCc1ccc(-c2cc(-c3n[nH]c(=S)n3CC)c3ccccc3n2)cc1 | nt | i | 0.41 | -5 | i | i | nt | nt | nt
O=C(Nc1ccc(Br)cc1)c1cccc2c1C(=O)N(C1CCCCC1)C2 | i | i | 0.42 | -9 | i | i | nt | nt | nt
COc1ccc(Oc2c(-c3ccc(O)cc3O)n[nH]c2C)cc1 | i | i | -5.7* | -10 | i | i | i | i | 0.2%*
CCCC(=O)Nc1sc2c(c1C(=O)OCC)CC(C)(C)OC2 | i | i | -0.55 | -14 | i | i | nt | nt | nt
CC(=O)Nc1ccc(C23CC4CC(CC(C4)C2)C3)cc1 | i | i | -0.1 | -13 | i | i | nt | nt | nt
CCn1c(Sc2ccc(N)cc2Cl)nc2ccccc21 | i | i | -6.3* | -3 | i | i | i | i | 21%*
O=C(NC(=S)N1CCCC1)c1ccc(Cl)cc1Cl | i | i | -0.23 | 1 | i | i | nt | nt | nt
CCNC(=S)/N=C(/Nc1ccccc1)Nc1nc(C)cc(C)n1 | i | i | 2.5 | -8 | i | i | i | i | i
SMILES | KCNK3 inh | KCNK9 inh-1 | Kir21 block | hERG rescue | KCNQ1 block | KCNQ1 pot | hERG inh | KCNK9 inh-2 | Kir2-1 patch inh
CCn1c(CNc2ccc(Cl)cc2)nnc1SCc1ccccc1 | i | i | -6.2* | -6 | i | i | i | i | i
O=C(c1cc(COc2ccc3c(c2)CCCC3)on1)N1CCCC1 | i | i | 4.1 | -6 | i | i | i | i | i
CC[N+]1(C)CCC(O)(/C=C/c2ccccc2)C(C(=O)/C=C/c2ccccc2)C1 (configuration not stated) | i | nt | nt | nt | nt | nt | nt | nt | nt
Cc1ccc(CNCC(O)(c2ccccc2)c2ccccc2)cc1 | i | i | -9.2* | -10 | i | i | i | i | i
O=S(=O)(c1ccc(Cl)cc1)N1CCSC1c1ccco1 (configuration not stated) | i | i | -6.5* | -9 | i | i | i | i | 21%*
O=C(NCc1ccc(Cl)cc1)c1cc(=O)[nH]c2ccccc12 | i | i | -1.5 | -5 | i | i | nt | nt | nt
COc1cc(OC)cc(C(=O)Nn2c(C)nc3ccccc3c2=O)c1 | i | i | -0.67 | -10 | i | i | nt | nt | nt
CC(CCc1ccccc1)NC(=O)CC(C)c1ccccc1 (configuration not stated) | i | i | -8* | -5 | i | i | i | i | 38%*
CC(O)CNCCCOc1cccc(Oc2ccccc2)c1 (configuration not stated) | i | i | -7.6* | -5 | i | i | i | i | 77%*
COc1ccc(CN(C)CC2CCCN(CCc3ccc(F)cc3)C2)cc1OC (configuration not stated) | i | i | -6.2* | -3 | i | i | i | i | 22%*
O=C(COc1ccc(S(=O)(=O)N2CCCC2)cc1)NCc1cccnc1 | i | i | -0.45 | -12 | i | i | nt | nt | nt
N#CC1=C(SCC(=O)NC2CC2)NC(=O)C(C#N)C12CCCCC2 (configuration not stated) | i | i | -1.3 | -12 | i | i | nt | nt | nt
CNC(=O)C1CCN(S(=O)(=O)c2c(C)noc2/C=C/c2ccc(OC)cc2)CC1 | i | i | -0.1 | -11 | i | i | nt | nt | nt
CC(=O)c1ccc(OCCCC(=O)Nc2cccc(S(=O)(=O)N3CCCCC3)c2)cc1 | i | nt | nt | nt | nt | nt | nt | nt | nt

Screens as filed in PubChem.
